# Published values gathered from unrelated publications.
# Compare with care: the assays were run in different laboratories.
# Matrix: Caco-2
Structure (SMILES),concentration,time,pH,efflux ratio
CC(C)c1nc(N(C)S(C)(=O)=O)nc(-c2ccc(F)cc2)c1/C=C/[C@@H](O)C[C@@H](O)CC(=O)O,5 µM,2 h,,142
NCCOCC(=O)N1CCC[C@H](C(=O)NCc2nc(-c3ccc(C(F)(F)F)cc3)cs2)C1,,,,120
O=C1CCC(N2Cc3cc(C4CCN(Cc5ccccc5)CC4)ccc3C2=O)C(=O)N1 (centres unmarked),10 µM,2 h,,1.9
N#Cc1ccc(C[C@H](Nc2ncc(-c3ccc(F)cc3)o2)C(=O)N2CCc3ccccc32)cc1,100 µM,2 h,,19
Cc1ccc(N(c2ccc(NC(=O)CN(C)c3ccccc3N3CCCC3=O)cc2)C(C)C)cc1,,,,2.3
O=c1cc(-c2ccc(O)cc2)oc2c([C@@H]3O[C@H](CO)[C@@H](O)[C@H](O)[C@H]3O)c(O)cc(O)c12,50 µg/mL,,,1.11
Cc1cc(C)c(CNC(=O)c2cc(Cl)c3c(c2C)O[C@@](C)([C@H]2CC[C@H](N(C)C)CC2)O3)c(=O)[nH]1,1 µM,,,52.4
COCC(=O)N1CCC[C@H](C(=O)NCc2nc(-c3ccccc3)cs2)C1,,,,1
N#Cc1ccc(C[C@H](Nc2c(Nc3ccc(Br)cc3)c(=O)c2=O)C(=O)N2CCc3ccccc32)cc1,100 µM,2 h,,> 20
CCOCC(=O)N1CCC[C@H](C(=O)NCc2nc(-c3ccc(C#N)nc3)cs2)C1,,,,4.3
O=c1c(O[C@@H]2O[C@H](CO)[C@H](O)[C@H](O)[C@H]2O)c(-c2ccc(O)c(O)c2)oc2cc(O)cc(O)c12,50 µg/mL,,,1.26
O=C(NCc1nc(-c2ccc(C(F)(F)F)cc2)cs1)[C@H]1CCCN(C(=O)COCCN2CCCCC2)C1,,,,27
CO/N=C(\C(=O)N[C@@H]1C(=O)N2C(C(=O)O)=C(CSC(=O)c3ccco3)CS[C@H]12)c1csc(N)n1,200 µg/mL,2 h,pH 7.4,1.96
COc1cc(NC(=O)Cn2cc(Cl)c3cc(F)c(-c4cnn(C)c4)cc32)cc(OC)c1OC,,,,18.2
